Tests used:
[1] = tested on: ulp2–KIM-3A and ctf3-2A cells; experiment: Spot assay, growth of mutant strains under chemical stress; type: cell-based, yeast; details: YPD + hydroxyurea; 10-fold dilution series
How it was run: (§1)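 Strains were built by lithium acetate integration of PCR products and verified by sequencing or PCR. Cells were grown in YPD to OD600 ~1 and diluted to OD600 0.2. 10-fold serial dilutions in sterile water, 5 µl each, were spotted on YPD or YPD with hydroxyurea at indicated concentrations. Plates were incubated 2 or 3 d at 30°C, then imaged.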

[2] = tested on: ctf3-2A ulp2–SIM-3A double mutant cells; experiment: as above; type: cell-based, yeast; details: 10-fold serial dilutions, 30°C, 2 or 3 d
How it was run: as §1

[3] = tested on: ctf3-2A cells; experiment: as above; type: cell-based, yeast; details: 10-fold serial dilutions, 30°C, 2 or 3 d; effects modest
How it was run: as §1

[4] = tested on: cells lacking both Ulp2–kinetochore interactions (KIM-Ctf3 and SIM-SUMO); experiment: Growth under chemical stress, cells lacking both Ulp2–kinetochore interactions; type: cell-based, yeast; details: KIM-Ctf3 and SIM-SUMO interactions both absent
How it was run: as §1

[5] = molecular target: T1, Ctf3 complex (Ctf3, Mcm16, Mcm22) (yeast, UniProt Q12748;Q12262;P47167); experiment: fluorescence polarisation
T1 sequence (Q12748 whole entry, chain 1 of 3): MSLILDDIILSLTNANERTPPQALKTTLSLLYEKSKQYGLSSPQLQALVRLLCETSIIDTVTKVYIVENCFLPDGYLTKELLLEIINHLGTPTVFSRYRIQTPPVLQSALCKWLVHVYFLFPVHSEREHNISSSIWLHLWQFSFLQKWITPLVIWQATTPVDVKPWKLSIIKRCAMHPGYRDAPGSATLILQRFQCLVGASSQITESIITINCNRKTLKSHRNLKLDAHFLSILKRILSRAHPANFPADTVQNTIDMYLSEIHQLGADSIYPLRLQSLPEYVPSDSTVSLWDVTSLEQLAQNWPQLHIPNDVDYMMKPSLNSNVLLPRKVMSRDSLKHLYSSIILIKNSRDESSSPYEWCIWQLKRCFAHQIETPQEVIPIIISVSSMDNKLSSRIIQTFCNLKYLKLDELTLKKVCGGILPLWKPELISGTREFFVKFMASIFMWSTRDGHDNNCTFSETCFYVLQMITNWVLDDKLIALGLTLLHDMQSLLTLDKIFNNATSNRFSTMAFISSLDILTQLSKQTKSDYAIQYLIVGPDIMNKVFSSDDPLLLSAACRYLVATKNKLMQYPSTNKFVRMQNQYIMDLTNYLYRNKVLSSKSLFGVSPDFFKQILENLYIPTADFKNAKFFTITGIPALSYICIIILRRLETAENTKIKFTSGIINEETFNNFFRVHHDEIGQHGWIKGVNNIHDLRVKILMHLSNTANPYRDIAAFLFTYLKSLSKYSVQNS
T1 sequence (Q12262 whole entry, chain 2 of 3): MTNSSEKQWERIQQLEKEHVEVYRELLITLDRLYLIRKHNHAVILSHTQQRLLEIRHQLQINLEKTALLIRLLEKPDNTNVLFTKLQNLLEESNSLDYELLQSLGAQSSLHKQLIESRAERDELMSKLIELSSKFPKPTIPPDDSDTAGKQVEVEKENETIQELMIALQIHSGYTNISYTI
T1 sequence (P47167 whole entry, chain 3 of 3): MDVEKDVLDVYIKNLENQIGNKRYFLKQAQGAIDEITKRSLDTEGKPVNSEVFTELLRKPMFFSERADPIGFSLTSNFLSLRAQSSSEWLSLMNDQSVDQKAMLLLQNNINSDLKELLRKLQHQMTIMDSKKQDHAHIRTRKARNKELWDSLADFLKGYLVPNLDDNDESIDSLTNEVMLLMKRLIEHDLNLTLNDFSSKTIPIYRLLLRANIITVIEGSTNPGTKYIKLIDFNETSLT

[6] = molecular target: T1, Ctf3 complex (Ctf3, Mcm16, Mcm22); experiment: pull-down
[7] = tested on: Ctf3-2A (Ctf3–R594A,K596A); experiment: GST pulldown with Ctf3-2A; type: binding, yeast; details: Fig. S2 A, 20 mM Tris, pH 8.5, 150 mM NaCl
[8] = tested on: Ctf3; experiment: GST-Ulp2-KIM pulldown from yeast cell extracts, Ctf3; type: binding; details: immobilized GST-Ulp2-KIM as bait; anti–Protein A blot

Molecule: NC(=O)NO [hydroxyurea]
- sensitivity of ulp2–KIM-3A and ctf3-2A cells [1]: elevated sensitivity
- sensitivity of ctf3-2A ulp2–SIM-3A double mutant cells [2]: pronounced
- sensitivity of ctf3-2A cells [3]: sensitizes cells to hydroxyurea
- viability/sensitivity of cells lacking both Ulp2–kinetochore interactions [4]: much more sensitive

Molecule: CCCCNC(=O)n1c(NC(=O)OC)nc2ccccc21 [benomyl]
- sensitivity of ctf3-2A ulp2–SIM-3A double mutant cells [2]: pronounced
- sensitivity of ctf3-2A cells [3]: sensitizes cells to hydroxyurea and benomyl
- viability/sensitivity of cells lacking both Ulp2–kinetochore interactions [4]: Compromised viability

Molecule: DDSDVNLIGSS (FITC-AHA on the N-terminus (FITC-AHA-DDSDVNLIGSS)) [FITC-Ulp2-KIM peptide (Ulp2-927-937)]
- Kd [5]: ~900 nM

Molecule: DDSDVALIGSS [GST-Ulp2-927-937 N932A]
- binding result [6]: binds

Molecule: ADSDVNLIGSS [GST-Ulp2-KIM 1DA-1 (Ulp2-D927A)]
- binding result [6]: binds

Molecule: DDSDVNLIGSS [GST-Ulp2-927-937]
- binding result [6]: binds

B1: GST-Ulp2-KIM: GST fusion of the Ulp2 kinetochore interaction motif (KIM) (protein)
chain: MSARKRKFNSLKPLDTLNSSRASSPRSSASLPPKRYNTFRKDPKIVDHLNNASTKDFLPVLSMNSESKRQIELSDNDVDNNDEGEGVNSGCSDQDFEPLQSSPLKRHSSLKSTSNGLLFQMSNNLGNGSPEPAVASTSPNGSIISTKLNLNGQFSCVDSKTLRIYRHKAPCIMTFVSDHNHPKFSLYFQQSVIYNSQVNLLDDVELIILDKKNSFMAIILKDLKKVKMILDVNNSSININTNILIWSTASSASNKKIKSIKRFLLMSYSSSIKVEILDHKEQILERLKHLIHPISSSSPSLNMERAINSTKNAFDSLRLKKTKLSTNDDESPQIHTHFLSNKPHGLQSLTKRTRIASLGKKEHSISVPKSNISPSDFYNTNGTETLQSHAVSQLRRSNRFKDVSDPANSNSNSEFDDATTEFETPELFKPSLCYKFNDGSSYTITNQDFKCLFNKDWVNDSILDFFTKFYIESSIEKSIIKREQVHLMSSFFYTKLISNPADYYSNVKKWVNNTDLFSKKYVVIPINISYHWFSCIITNLDAILDFHQNKDKNDAINSDEISINNPLVNILTFDSLRQTHSREIDPIKEFLISYALDKYSIQLDKTQIKMKTCPVPQQPNMSDCGVHVILNIRKFFENPVETIDVWKNSKIKSKHFTAKMINKYFDKNERNSARKNLRHTLKLLQLNYISYLKKENLYEEVMQMEEKKSTNINNNENYDDDDEEIQIIENIDQSSKDNNAQLTSEPPCSRSSSISTTEREPTELHNSVVRQPTGEIITDNEDPVRAASPETASVSPPIRHNILKSSSPFISESANETEQEEFTSPYFGRPSLKTRAKQFEGVSSPIKNDQALSSTHDIMMPSPKPKRIYPSKKIPQLSSHVQSLSTDSMERQSSPNNTNIVISDTEQDSRLGVNSESKNTSGIVNRDDSDVNLIGSSLPNVAEKNHDNTQESNGNNDSLGKILQNVDKELNEKLVDIDDVAFSSPTRGIPRTSATSKGSNAQLLSNYGDENNQSQDSVWDEGRDNPILLEDEDP
- Ulp2–KIM interaction with Ctf3-2A in pulldown [7]: Ctf3-2A does not support the Ulp2–KIM interaction

B2: Ulp2: nuclear enzyme that removes SUMO chains from modified substrates; in pulldown represented by GST-Ulp2-KIM bait (protein, UniProt P40537 1-1034, looked up)
Ubiquitin-like-specific …: MSARKRKFNSLKPLDTLNSSRASSPRSSASLPPKRYNTFRKDPKIVDHLNNASTKDFLPVLSMNSESKRQIELSDNDVDNNDEGEGVNSGCSDQDFEPLQSSPLKRHSSLKSTSNGLLFQMSNNLGNGSPEPAVASTSPNGSIISTKLNLNGQFSCVDSKTLRIYRHKAPCIMTFVSDHNHPKFSLYFQQSVIYNSQVNLLDDVELIILDKKNSFMAIILKDLKKVKMILDVNNSSININTNILIWSTASSASNKKIKSIKRFLLMSYSSSIKVEILDHKEQILERLKHLIHPISSSSPSLNMERAINSTKNAFDSLRLKKTKLSTNDDESPQIHTHFLSNKPHGLQSLTKRTRIASLGKKEHSISVPKSNISPSDFYNTNGTETLQSHAVSQLRRSNRFKDVSDPANSNSNSEFDDATTEFETPELFKPSLCYKFNDGSSYTITNQDFKCLFNKDWVNDSILDFFTKFYIESSIEKSIIKREQVHLMSSFFYTKLISNPADYYSNVKKWVNNTDLFSKKYVVIPINISYHWFSCIITNLDAILDFHQNKDKNDAINSDEISINNPLVNILTFDSLRQTHSREIDPIKEFLISYALDKYSIQLDKTQIKMKTCPVPQQPNMSDCGVHVILNIRKFFENPVETIDVWKNSKIKSKHFTAKMINKYFDKNERNSARKNLRHTLKLLQLNYISYLKKENLYEEVMQMEEKKSTNINNNENYDDDDEEIQIIENIDQSSKDNNAQLTSEPPCSRSSSISTTEREPTELHNSVVRQPTGEIITDNEDPVRAASPETASVSPPIRHNILKSSSPFISESANETEQEEFTSPYFGRPSLKTRAKQFEGVSSPIKNDQALSSTHDIMMPSPKPKRIYPSKKIPQLSSHVQSLSTDSMERQSSPNNTNIVISDTEQDSRLGVNSESKNTSGIVNRDDSDVNLIGSSLPNVAEKNHDNTQESNGNNDSLGKILQNVDKELNEKLVDIDDVAFSSPTRGIPRTSATSKGSNAQLLSNYGDENNQSQDSVWDEGRDNPILLEDEDP
- pulldown of Ctf3 from yeast cell extract [8]: Ctf3, but not Ctf3-2A, binds Ulp2
